ChEMBL document CHEMBL4387752, “Identification of substituted benzothiazole sulfones as potent and selective inhibitors of endothelial lipase” (Bioorg Med Chem Lett, 2019)
Activity calls are given as the source filed them. The calls are words filed in the database; no cut-off is given here.

Key:
[1] = Total AUC in Balb/c mouse at 20 mg/kg, po measured after 24 hrs; format: ADME, organism-based; set-up: dose 20 mg/kg, time AUCmax, route oral; conditions: in vivo
Procedure, shortened: (§1)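 Oral PK in fasted male balb/c mice. Dosing vehicle was ethanol/PEG 400/water (10:60:30).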

[2] = Permeability of compound at pH 5.5 by PAMPA; format: ADME; conditions: read-out: permeability
Procedure, shortened: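 Permeability was measured by parallel artificial membrane permeability assay (PAMPA) at pH 5.5 and pH 7.4. Values are reported in nm/s.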

[3] = Cmax in Balb/c mouse at 10 mg/kg, po; format: ADME, organism-based; set-up: dose 10 mg/kg, route oral; conditions: in vivo; procedure, shortened: as §1
[4] = Plasma concentration in Balb/c mouse at 30 mg/kg, po measured after 7 hrs; format: ADME, organism-based; procedure, shortened: as §1
[5] = Ratio of total AUC in Balb/c mouse at 20 mg/kg, po to total AUC in Balb/c mouse at 10 mg/kg, po measured after 24 hrs; format: ADME, organism-based; conditions: in vivo
Procedure, shortened: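 Ratio of AUCtotal between 20 and 10 mg/kg oral doses in fasted male balb/c mice. Vehicle was ethanol/PEG 400/water (10:60:30).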

[6] = biological target: T1, Endothelial lipase (Homo sapiens, UniProt Q9Y5X9); assay: Inhibition of human endothelial lipase using D31-POPC-HDL as substrate incubated for 2 hrs in presence of human serum by LC/MS analysis
T1 sequence (Q9Y5X9 whole entry): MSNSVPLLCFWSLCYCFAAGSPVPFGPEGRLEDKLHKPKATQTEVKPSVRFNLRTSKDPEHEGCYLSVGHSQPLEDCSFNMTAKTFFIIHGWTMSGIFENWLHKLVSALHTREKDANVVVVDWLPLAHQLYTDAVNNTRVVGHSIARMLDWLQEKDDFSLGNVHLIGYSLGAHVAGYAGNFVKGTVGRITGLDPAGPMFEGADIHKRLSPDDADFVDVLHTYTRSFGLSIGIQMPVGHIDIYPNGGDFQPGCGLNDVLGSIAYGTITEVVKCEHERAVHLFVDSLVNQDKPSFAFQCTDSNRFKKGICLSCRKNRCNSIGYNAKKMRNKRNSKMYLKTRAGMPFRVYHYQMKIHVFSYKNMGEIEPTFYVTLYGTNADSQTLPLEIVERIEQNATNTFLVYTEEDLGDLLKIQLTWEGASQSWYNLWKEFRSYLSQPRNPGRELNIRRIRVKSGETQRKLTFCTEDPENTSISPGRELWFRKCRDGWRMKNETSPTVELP
Procedure, shortened: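 IC50 values were derived from the means of duplicate inhibition measurements.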

[7] = Plasma concentration in Balb/c mouse at 30 mg/kg, po measured after 24 hrs; format: ADME, organism-based; procedure, shortened: as §1
[8] = Half life in Balb/c mouse at 20 mg/kg, po; format: ADME, organism-based; conditions: in vivo; procedure, shortened: as §1
[9] = tested on: Mus musculus; assay: Effect on in LDL-C level in C57BL/6 mouse plasma at 20 mg/kg, po bid measured after 1 to 4 days by FPLC analysis; format: functional, organism-based
Procedure, shortened: (§2)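 Wild-type C57BL/6 mice were dosed at 20 mg/kg p.o. b.i.d. for 4 days alongside a vehicle control group. Lipoprotein profiles were obtained by FPLC on day 1 and day 4, using plasma pooled from 8 mice.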

[10] = Ratio of Cmin in C57BL/6 mouse at 20 mg/kg, po bid measured after 8 hrs to IC50 for inhibition of mouse endothelial lipase expressed in HEK293F cells using D31-POPC-HDL as substrate incubated for 2 hrs in presence of mouse plasma by LC/MS analysis; format: organism-based; conditions: in vivo
[11] = Plasma concentration in Balb/c mouse at 20 mg/kg, po measured after 7 hrs; format: ADME, organism-based; procedure, shortened: as §1
[12] = species on record: Homo sapiens; assay: Selectivity index, ratio of IC50 for inhibition of human hepatic lipase expressed in African green monkey COS7 cells to IC50 for inhibition of human endothelial lipase derived from human HT1080 cell conditioned media; format: cell-based
[13] = biological target: T2, Hepatic triacylglycerol lipase (Homo sapiens, UniProt P11150); assay: Inhibition of human hepatic lipase expressed in African green monkey COS7 cells using PED-A1 as substrate incubated for 20 mins and measured every 20 secs for 10 mins by FRET assay; format: cell-based
T2 sequence (P11150 whole entry): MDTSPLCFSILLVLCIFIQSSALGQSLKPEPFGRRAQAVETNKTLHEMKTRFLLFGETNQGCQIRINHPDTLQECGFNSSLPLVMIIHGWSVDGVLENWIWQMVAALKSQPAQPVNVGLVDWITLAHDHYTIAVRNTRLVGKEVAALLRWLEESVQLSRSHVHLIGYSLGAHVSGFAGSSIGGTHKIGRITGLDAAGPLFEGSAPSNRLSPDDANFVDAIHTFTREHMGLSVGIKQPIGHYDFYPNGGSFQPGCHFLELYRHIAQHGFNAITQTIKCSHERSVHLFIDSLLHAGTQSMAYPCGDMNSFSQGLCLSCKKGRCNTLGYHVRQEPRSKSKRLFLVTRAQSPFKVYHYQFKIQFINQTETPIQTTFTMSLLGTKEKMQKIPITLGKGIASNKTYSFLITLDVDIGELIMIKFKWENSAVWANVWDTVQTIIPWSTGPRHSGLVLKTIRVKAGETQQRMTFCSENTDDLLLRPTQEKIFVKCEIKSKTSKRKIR
Procedure, shortened: (§3)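 IC50s were calculated from mean inhibition values of duplicate determinations.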

[14] = Tmax in Balb/c mouse at 20 mg/kg, po; format: ADME, organism-based; conditions: in vivo; procedure, shortened: as §1
[15] = biological target: T1, Endothelial lipase; assay: Inhibition of human endothelial lipase derived from human HT1080 cell conditioned media using PED-A1 as substrate incubated for 20 mins and measured every 20 secs for 10 mins by FRET assay; procedure, shortened: as §3
[16] = tested on: Mus musculus; assay: Increase in HDL-C level in C57BL/6 mouse plasma at 20 mg/kg, po bid measured after 1 to 4 days by FPLC analysis; format: functional, organism-based; procedure, shortened: as §2
[17] = Cmin in C57BL/6 mouse at 20 mg/kg, po bid measured after 102 hrs; format: ADME, organism-based; conditions: in vivo, read-out: Cmin
Procedure, shortened: (§4)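 Satellite PK cohort of wild-type C57BL/6 mice given 20 mg/kg p.o. b.i.d. over 4 days. Plasma levels were taken at 8, 24 and 102 h.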

[18] = Total AUC in Balb/c mouse at 10 mg/kg, po measured after 24 hrs; format: ADME, organism-based; set-up: dose 10 mg/kg, time AUCmax, route oral; conditions: in vivo; procedure, shortened: as §1
[19] = Half life in Balb/c mouse at 10 mg/kg, po; format: ADME, organism-based; conditions: in vivo; procedure, shortened: as §1
[20] = Plasma concentration in Balb/c mouse at 20 mg/kg, po measured after 24 hrs; format: ADME, organism-based; procedure, shortened: as §1
[21] = Ratio of Cmin in C57BL/6 mouse at 20 mg/kg, po bid measured after 102 hrs to IC50 for inhibition of mouse endothelial lipase expressed in HEK293F cells using D31-POPC-HDL as substrate incubated for 2 hrs in presence of mouse plasma by LC/MS analysis; format: organism-based; conditions: in vivo
[22] = Cmin in C57BL/6 mouse at 20 mg/kg, po bid measured after 8 hrs; format: ADME, organism-based; conditions: in vivo, read-out: Cmin; procedure, shortened: as §4
[23] = Ratio of Cmin in C57BL/6 mouse at 20 mg/kg, po bid measured after 24 hrs to IC50 for inhibition of mouse endothelial lipase expressed in HEK293F cells using D31-POPC-HDL as substrate incubated for 2 hrs in presence of mouse plasma by LC/MS analysis; format: organism-based; conditions: in vivo
[24] = Half life in Balb/c mouse at 30 mg/kg, po; format: ADME, organism-based; conditions: in vivo; procedure, shortened: as §1
[25] = Ratio of Cmin in Balb/c mouse at 20 mg/kg, po bid to IC50 for inhibition of mouse endothelial lipase expressed in HEK293F cells using D31-POPC-HDL as substrate incubated for 2 hrs in presence of mouse plasma by LC/MS analysis; format: organism-based; conditions: in vivo

`COCCS(=O)(=O)C(C(=O)NCC(=O)NC1CC1)c1nc2ccc(-c3ccc(F)nc3)cc2s1` (stereo not given) gave an AUC at 24 h [1] of 400 µM·h, a Papp [2] of 9.4 ×10⁻⁶ cm/s and a Cmax [3] of 39 µM. It also gave a concentration at 7 h [4] of 2.42 µM, a Ratio [5] of 3.6 and an IC50 [6] of 83 nM. The concentration at 24 h [7] was 0.025 µM, the half-life [8] was 2.3 h and the Activity [9] was “inactive”. For the same compound, the Ratio [10] was over 15, the concentration at 7 h [11] was 7.4 µM and the Ratio IC50 [12] was 84. For the same compound, the IC50 [13] was 230 nM, the Tmax [14] was 0.5 h and the IC50 [15] was 4.6 nM. The Activity [16] was “inactive”, the concentration at 102 h [17] was 6.5 µM and the AUC at 24 h [18] was 111 µM·h. The half-life [19] was 2.2 h, the concentration at 24 h [20] was 0.045 µM and the Ratio [21] was over 15. For the same compound, the concentration at 8 h [22] was 5.2 µM, the Ratio [23] was over 15 and the half-life [24] was 2.3 h. It also gave a Ratio [25] of 23.
